Experimental data taken from PMC4883117 (Fitoterapia, 2015).
pIC50, pKi: −log10 of the molar value. Like-named read-outs stand apart in the source and are kept apart here.

What was measured:
[1] = test system: Trypanosoma brucei brucei; test: In vitro antitrypanosomal Alamar Blue assay on T. brucei trypomastigote cultures; type: cell-based; settings: for Antitrypanosomal activity IC50 / Antitrypanosomal activity IC90: T. b. brucei, 37 °C, mean ± S.D. of duplicate observations, tested range 0.4–10 μg/mL; for IC90: read-out: Antitrypanosomal activity IC90
Outline: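 T. b. brucei trypomastigotes seeded at 2 × 10^6 cell/mL and exposed to test compound at three concentrations (40–1.6 or […]). Incubated 72 h at 37 °C, then parasite growth read by Alamar Blue. IC50 and IC90 were fitted from dose–response curves and given as mean ± S.D. of duplicate observations. Difluoromethylornithine served as positive control.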

THP1 cells = test: Cytotoxicity against THP1 cell cultures; type: cell-based, human
[2] = Cytotoxicity against THP1 cell cultures; type: cell-based, human; settings: human, THP1 cells
μ-opioid receptors = μ-opioid receptors (Homo sapiens, UniProt P35372); test: Opioid receptor radioligand binding assay; settings: for pKi: read-out: μ-opioid receptor Ki; for pIC50: read-out: μ-opioid receptor binding IC50
Chain of μ-opioid receptors (P35372 whole entry): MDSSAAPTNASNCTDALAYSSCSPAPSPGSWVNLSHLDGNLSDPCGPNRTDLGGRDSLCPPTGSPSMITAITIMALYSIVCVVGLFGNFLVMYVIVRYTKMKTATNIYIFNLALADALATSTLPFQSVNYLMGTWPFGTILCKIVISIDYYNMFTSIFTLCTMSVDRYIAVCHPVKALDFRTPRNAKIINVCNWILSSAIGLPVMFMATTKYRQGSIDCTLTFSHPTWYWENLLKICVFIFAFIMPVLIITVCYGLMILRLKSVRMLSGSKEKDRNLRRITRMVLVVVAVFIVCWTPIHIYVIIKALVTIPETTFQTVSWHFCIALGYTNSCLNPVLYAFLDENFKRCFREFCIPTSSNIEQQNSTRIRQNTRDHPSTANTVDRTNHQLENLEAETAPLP

With C/C(=C\C=C\[C@@H](C)[C@H]1CC[C@@]2(C)C3=C(CC[C@]12CO)[C@@]1(C)CC[C@H](O[C@@H]2O[C@H](CO)[C@@H](O[C@@H]4O[C@H](CO)[C@@H](O)[C@H](O)[C@H]4O)[C@H](O)[C@H]2O[C@@H]2O[C@H](CO)[C@@H](O)[C@H](O)[C@H]2O[C@@H]2O[C@@H](C)[C@H](O)[C@@H](O)[C@H]2O)C(C)(C)[C@@H]1CC3)C(=O)N[C@@H]1C(=O)O[C@H](C)[C@@H]1C [Compound 5, N-(2S, 3R, 4R-3-methyl-4-pentanolid-2-yl)-18-hydroxylanosta-8 (9), 22E, 24E-trien-27-amide-3-O-[α-L-rhamnopyranosyl-(1→2)-O-β-D-glucopyranosyl-(1→2)]-[β-D-glucopyranosyl-(1→4)]-β-D-glucopyranoside] the “Antitrypanosomal activity IC50” value ([1]; 72 h) was >10 µg/mL, the “Antitrypanosomal activity IC90” value ([1]; 72 h) was >10 µg/mL and the “antitrypanosomal activity (in words)” value ([1]; tested concentrations range 0.32–8.23 μM) was “no antitrypanosomal activity”. For the same compound, the “THP1 cell toxicity IC50” value (THP1 cells) was >10 µg/mL.
In the case of “2α-Hydroxyheinsiagenin A 3-O-[β-D-glucopyranosyl-(1→2)]-[β-D-glucopyranosyl]-(1→4)]-β-D-glucopyranoside [Compound 4]”, the “Antitrypanosomal activity IC50” value ([1]; 72 h) was 3.04 µg/mL, the “Antitrypanosomal activity IC90” value ([1]; 72 h) was 4.64 µg/mL and the “THP1 cell toxicity IC50” value (THP1 cells) was >10 µg/mL.
NCCCC(N)(C(=O)O)C(F)F (stereo not drawn) [DFMO, difluoromethylornithine, reference compound] showed an IC50 ([1]; Trypanosoma brucei, 72 h, read-out: Antitrypanosomal activity IC50) of 2.38 µg/mL, an IC90 ([1]; Trypanosoma brucei, 72 h) of 5.28 µg/mL and a pIC50 ([1]; Trypanosoma brucei, read-out: Antitrypanosomal activity IC50) of 4.88. The IC90 ([1]; Trypanosoma brucei) was 29 µM and the IC50 [2] was > 10 µg/mL.
In the case of “Heinsiagenin A 3-O-[α-L-rhamnopyranosyl-(1→2)-β-D-glucopyranosyl-(1→2)]-β-D-glucopyranoside [Compound 1]”, the “Antitrypanosomal activity IC50” value ([1]; 72 h) was 9.13 µg/mL, the “Antitrypanosomal activity IC90” value ([1]; 72 h) was 11.05 µg/mL and the “radio ligand displacement in μ-opioid receptor binding assay” value (μ-opioid receptors) was 65.9%. The pKi (μ-opioid receptors) was 5.00, the pIC50 (μ-opioid receptors) was 4.70 and the “THP1 cell toxicity IC50” value (THP1 cells) was >10 µg/mL.
In the case of “2α-Hydroxyheinsiagenin A 3-O-[α-L-rhamnopyranosyl-(1→2)-β-D-glucopyranosyl-(1→2)]-β-D-glucopyranoside [Compound 3]”, the “Antitrypanosomal activity IC50” value ([1]; 72 h) was 2.75 µg/mL, the “Antitrypanosomal activity IC90” value ([1]; 72 h) was 3.53 µg/mL and the “THP1 cell toxicity IC50” value (THP1 cells) was >10 µg/mL.
With “Heinsiagenin A 3-O-[α-L-rhamnopyranosyl-(1→2)-β-D-glucopyranosyl-(1→2)]-[β-D-glucopyranosyl-(1→4)]-β-D-glucopyranoside [Compound 2]” the “Antitrypanosomal activity IC50” value ([1]; 72 h) was 3.08 µg/mL, the “Antitrypanosomal activity IC90” value ([1]; 72 h) was 4.27 µg/mL and the “radio ligand displacement in μ-opioid receptor binding assay” value (μ-opioid receptors) was 61.0%. The pKi (μ-opioid receptors) was 6.06, the pIC50 (μ-opioid receptors) was 5.76 and the “THP1 cell toxicity IC50” value (THP1 cells) was >10 µg/mL.
